From article PMC8395708 (JACS Au, 2021)
Values belong to the substance of their own block, whether it stands above or below them.

Assays:
[1] = NO release, Nitrate/Nitrite Colorimetric Assay; assay type: physicochemical; conditions: degradation of BSA-bound DNIC, PBS pH 7.4
Procedure, shortened: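 25 μM test compound was left to degrade under air for 2 d in 50 mM phosphate pH 7.4, SIF or SGFsp, or with BSA in PBS pH 7.4. For nitrate/nitrite, 10 μL sample was diluted in kit buffer with enzyme cofactor and nitrate reductase for 1 h at room temperature. NO equivalents were calculated from 0–35 μM nitrite/nitrate standard curves.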

[2] = Effect of BSA or L-cysteine on degradation of DNIC-1 in PBS; assay type: physicochemical
Procedure, shortened: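 UV-vis stability: 25 μM test compound with 10 mg/mL BSA in PBS pH 7.4 at 37 °C under air. […] The same design was used with 150 μM L-cysteine instead of BSA, and with BSA under anaerobic conditions. Three independent experiments.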

[3] = biological target: bovine serum albumin (BSA) (Bos taurus, UniProt P02769); experiment: Reaction of DNIC-1 with bovine serum albumin; assay type: binding; conditions: PBS pH 7.4, 37 °C, EPR
[4] = assay type: in vivo, C57BL/6JNarl mice; conditions: mice, oral gavage 13.25 mg/kg

bovine serum albumin (BSA), sequence (P02769 25-607): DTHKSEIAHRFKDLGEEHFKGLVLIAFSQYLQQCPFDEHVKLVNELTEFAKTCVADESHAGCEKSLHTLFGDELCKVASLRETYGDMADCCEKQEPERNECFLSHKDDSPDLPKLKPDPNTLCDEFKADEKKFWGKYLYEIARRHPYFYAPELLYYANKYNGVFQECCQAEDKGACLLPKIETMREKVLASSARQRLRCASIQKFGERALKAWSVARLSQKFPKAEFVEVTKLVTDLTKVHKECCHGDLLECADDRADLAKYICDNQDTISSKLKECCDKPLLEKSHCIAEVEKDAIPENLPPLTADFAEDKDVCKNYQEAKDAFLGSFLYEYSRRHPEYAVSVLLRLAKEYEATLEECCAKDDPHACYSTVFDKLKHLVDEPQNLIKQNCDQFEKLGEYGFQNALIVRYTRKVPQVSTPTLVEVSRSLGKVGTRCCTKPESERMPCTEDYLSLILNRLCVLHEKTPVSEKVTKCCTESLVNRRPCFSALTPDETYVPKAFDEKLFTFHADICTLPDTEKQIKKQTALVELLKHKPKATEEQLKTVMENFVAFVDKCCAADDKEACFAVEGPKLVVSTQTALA

reaction time to plateau of BSA-bound DNIC formation [3]: 15 min
Substance: [(NO)2Fe(SR)(BSA)] (R = CH2CH2OH) [BSA-bound DNIC]
released nitric oxide [1]: ~1.4 equiv
half-life of BSA-bound DNIC (UV-vis decay at 384 and 565 nm) ([2]; 25 μM DNIC-1 + 10 mg/mL BSA, PBS pH 7.4, aerobic, 37 °C): 3.5 ± 0.3 h
half-life of BSA-bound DNIC (decay of EPR signal) ([2]; 25 μM DNIC-1 + 50 mg/mL BSA, PBS pH 7.4, aerobic, 37 °C, EPR): 3.5 ± 0.2 h
stability under anaerobic condition ([2]; 10 mg/mL BSA, PBS pH 7.4, 37 °C, 24 h, anaerobic): No change of the UV–vis spectra

Substance: [(NO)2Fe(SR)(mucin)] (R = CH2CH2OH) [mucin-bound DNIC]
half-life in the small intestine [4]: 3.0 ± 0.6 h
